The list is not random: actives were taken first. Their share in the collection is about 2.5%.
PRMT1 FP inh: PRMT1 methyltransferase inhibitors, primary screen, biochemical, fluorescence polarization. inhibition, % at 2.79 µM. Protein arginine N-methyltransferase 1 (Homo sapiens), Q99873. AID 652257, 2013. recombinant PRMT1, activity-based probe fluorescence polarization. 370,000 compounds, 1.3% hits;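 active = inhibition above about 21% made by adding two undisclosed values, limit read from the data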
Target sequence (Q99873 whole entry, looked up): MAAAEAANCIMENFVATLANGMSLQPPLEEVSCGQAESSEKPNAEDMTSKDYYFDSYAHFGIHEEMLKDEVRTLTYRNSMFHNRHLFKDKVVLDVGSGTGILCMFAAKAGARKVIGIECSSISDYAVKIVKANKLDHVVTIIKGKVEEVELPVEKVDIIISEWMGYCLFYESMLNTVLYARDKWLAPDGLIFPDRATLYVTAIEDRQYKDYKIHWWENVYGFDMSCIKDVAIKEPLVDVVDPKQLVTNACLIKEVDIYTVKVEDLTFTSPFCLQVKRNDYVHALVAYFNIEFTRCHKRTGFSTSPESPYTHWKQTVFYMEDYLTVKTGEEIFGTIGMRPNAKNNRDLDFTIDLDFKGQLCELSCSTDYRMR
GSTO1 counter: inhibitors of recombinant GSTO1, primary screen, counter-screen for RBBP9 inhibitor project, biochemical, fluorescence polarization | inhibition, % at 5.96 µM | Glutathione S-transferase omega-1 (Homo sapiens), P78417 | activity-based probe fluorescence polarization | 300,000 compounds, 1.1% hits;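 active = inhibition above the campaign mean inhibition plus 3 SD, cut at about 35% in these data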;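 note: 0% = GSTO1-1 with DMSO and 100% = wells lacking GSTO1-1 enzyme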
Target sequence (P78417 whole entry, looked up): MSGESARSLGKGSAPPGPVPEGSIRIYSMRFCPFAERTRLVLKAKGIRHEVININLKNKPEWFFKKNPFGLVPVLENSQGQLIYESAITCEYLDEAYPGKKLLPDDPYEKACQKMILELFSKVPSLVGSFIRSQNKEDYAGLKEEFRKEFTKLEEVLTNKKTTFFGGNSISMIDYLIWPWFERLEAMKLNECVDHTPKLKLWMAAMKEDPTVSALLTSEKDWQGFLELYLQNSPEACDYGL
E coli Lon inh: inhibitors of E. coli Lon protease, primary screen, biochemical, fluorescence polarization. P0A9M0. purified E. coli Lon protease. inhibition, % at 7.94 µM. 360,000 compounds, 0.42% hits; in the data active = inhibition above about 13%, passing the limit was not always enough;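 note: 0% = enzyme with probe and DMSO and 100% = no enzyme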
PAD4 FP inh: human PAD4 inhibitors, primary screen, biochemical, fluorescence polarization, 1536-well format; AID 485272, 2010; Protein-arginine deiminase type-4 (Homo sapiens), Q9UM07; 330,000 compounds, 0.41% hits; inhibition, % at 6.36 µM; recombinant PAD4, RCA probe fluorescence polarization;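 active = percent inhibition above a cutoff equal to the mean of all tested compounds plus 3 SD, cut at about 15% in these data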;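 note: 0% = PAD4 with RCA probe and DMSO and 100% = probe without PAD4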
TDP2 absorb: human TDP2 enzyme inhibitors, primary screen, biochemical, epi absorbance, recombinant enzyme. Tyrosyl-DNA phosphodiesterase 2 (Homo sapiens), O95551. T5PNP hydrolysis, p-nitrophenol absorbance 415 nm. inhibition, % at 12.8 µM. 370,000 compounds, 0.34% hits;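 active = inhibition above the mean of all tested compounds plus 3 SD, set per campaign, cut at about 25% in these data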;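 note: 0% = DMSO with enzyme and 100% = buffer with substrate but no TDP2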
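Read-out basis: percent inhibition. System: recombinant human TDP2. Buffer or medium: Mg2+-containing Tris-HCl buffer, pH 7.5. Repeats: single replicate. Timing: reaction 2 h, 37 °C. Benchmarks: high control without enzyme, low control DMSO plus TDP2. Probe or stimulus: 5 mM T5PNP. Doses: 12.8 µM only. Measured by: epi absorbance of p-nitrophenol freed from T5PNP by hydrolysis.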
PRMT1 confirm: PRMT1 methyltransferase inhibitors, confirmation, biochemical, fluorescence polarization, triplicate | shares compounds with PRMT1 FP inh | 3,300 compounds, 42% hits | inhibition, % at 2.79 µM | recombinant His-PRMT1, activity-based probe fluorescence polarization;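 active = mean inhibition across replicates above the hit cutoff derived for the earlier primary screen, cut at about 22% in these data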
* marks the source's active call; other numbers are inactive results; · = not tested or not shown.

SMILES | PRMT1 FP inh | GSTO1 counter | E coli Lon inh | PAD4 FP inh | TDP2 absorb | PRMT1 confirm
O=C(CCc1ccccc1)N[C@H]1[C@@H](OC(=O)c2cccnc2)CCC[C@@]12C(=O)N(Cc1ccccc1)c1ccccc12 | 2.6 | · | · | · | -0.2 | ·
N#Cc1nnn(-c2cc(Cl)cc(Cl)c2)c1N | -0.9 | -10.0 | 0.7 | 0.8 | 9.6 | ·
Cc1csc(NC(=O)c2cc(C)nc3ccccc23)n1 | 1.7 | -2.6 | -5.8 | -2.0 | 11.1 | ·
CC1(C)CC(=O)C(CS(=O)(=O)c2ccccc2)=C(O)C1 | 27.2* | 6.1 | 2.4 | -6.0 | -3.3 | 22.2*
N#C/C(=C\c1ccc(N2CCOCC2)o1)c1nc2ccccc2[nH]1 | 57.9* | -58.8 | -26.0 | 5.7 | -12.6 | -57.2
CCN(C(=O)COC(=O)/C=C/c1ccco1)c1c(N)n(Cc2ccccc2)c(=O)[nH]c1=O | 30.0* | · | 2.5 | 1.8 | -11.3 | -4.4
CCOC(=O)c1c(SC)n(-c2ccccc2)c(=S)n(-c2ccccc2)c1=O | -2.5 | · | -7.9 | · | 14.0 | ·
C[C@H](O)[C@@H]1CN2CCc3c([nH]c4c(-c5ccccc5)cccc34)[C@@H]2C[C@@H]1N(C)C(=S)Nc1ccc(C#N)cc1 | -2.8 | · | · | · | -2.2 | ·
O=C(OCc1cn(Cc2cccc(Cl)c2)nn1)N1CCCC1 | 0.1 | · | · | · | -5.6 | ·
COC(=O)[C@]12C[C@H](CC(=O)NCc3ccc(C)o3)C(=O)N(CCc3ccc(OC)c(OC)c3)C1=C[C@H](C1CCCC1)O[C@@H]2C | 1.4 | · | · | · | -1.1 | ·
NS(=O)(=O)c1cccc2c1c([N+](=O)[O-])cc1nc(O)c(O)nc12 | 26.2* | 6.7 | -1.9 | -5.0 | 8.4 | 27.5*
COc1ccc(NS(=O)(=O)c2ccc(Br)cc2)cn1 | 4.3 | 0.1 | -10.1 | -0.9 | -2.9 | ·
O=C(CN(c1ccc([N+](=O)[O-])cc1)S(=O)(=O)c1ccccc1)N1CCCCC1 | -1.7 | -0.3 | -3.6 | 1.6 | 3.1 | ·
OCCNC(=S)Nc1ccc(Cl)c(Cl)c1 | -0.5 | 4.2 | -7.5 | 2.0 | -2.4 | ·
c1ccc(Nc2c(-c3ccco3)nc3ccccn23)cc1 | 12.8 | 2.9 | 4.3 | -3.1 | -4.4 | ·
COC(=O)[C@]12C[C@H](CC(=O)NCC3CCCCC3)C(=O)N(Cc3ccc(Cl)cc3Cl)C1=C[C@H](C(C)C)O[C@@H]2C1CC1 | 2.1 | · | · | · | -6.1 | ·
O=C(Nc1cccc(F)c1)/C(=C/c1ccco1)NC(=O)c1ccco1 | 30.2* | 7.3 | -38.5 | -2.7 | 3.8 | 5.6
CCCCc1c(O)nc(SCC(=O)Nc2cccc3ccccc23)n(-c2ccccc2OC)c1=O | 42.0* | -1.3 | -1.6 | -2.9 | -15.5 | 23.4*
COc1cc(CN2CCC(CCC(=O)NC3CC3)CC2)cc(Cl)c1OC | -2.9 | 2.2 | -0.8 | -7.9 | -11.7 | ·
O=C(Nc1cccc(C(=O)O)c1)/C(=C\c1ccco1)NC(=O)c1ccc(Br)o1 | 33.7* | 2.1 | -11.3 | -2.2 | -1.9 | 0.7
COc1cccc(N2CCN(CC(=O)Nc3ccc(S(=O)(=O)N4CCCCCC4)cc3)CC2)c1 | -2.2 | · | -3.6 | 1.5 | 1.0 | ·
Cc1cccc(N2CCN(C(=O)c3ccc4ncsc4c3)CC2)c1C | 37.9* | · | -5.3 | · | -25.7 | 1.4
N=c1c2c(ccn1Cc1ccccc1)Oc1ccc3ccccc3c1C2c1ccccc1 (centres undefined) | -2.5 | · | · | · | -1.6 | ·
COc1ccc(C2SCCN2C(=S)Nc2ccc(F)cc2)cc1 (centres undefined) | 57.8* | -0.4 | -1.6 | -6.7 | 0.6 | 1.8
Cc1cc(C)c(C(=O)COc2cccnc2[N+](=O)[O-])cc1C | 37.5* | 21.3 | 0.6 | -9.8 | 0.5 | 50.7*
SMILES | PRMT1 FP inh | GSTO1 counter | E coli Lon inh | PAD4 FP inh | TDP2 absorb | PRMT1 confirm
C=CCn1c(NCCO)nc2sc3c(c2c1=O)CCC3 | 33.4* | 2.8 | -8.8 | -4.2 | -2.6 | 1.5
O=C(CSc1ccc(-c2ccco2)nn1)NCc1ccccc1 | 41.5* | -0.7 | -5.6 | -0.2 | -10.0 | 16.3
COCCNC(=O)c1ccc(C)c(S(=O)(=O)Nc2ccc(C)cc2)c1 | 35.9* | 5.9 | 1.5 | 2.4 | 2.7 | 0.1
COC(=O)c1c(NC(=O)C2CCCCC2C(=O)O)sc2c1CCCCC2 (centres undefined) | 18.2 | 22.8 | -5.9 | -2.6 | -16.3 | ·
CSc1nc(N(CCO)CCO)c2sc3nc(-c4ccco4)c4c(c3c2n1)CCC4 | 37.2* | · | -8.8 | · | 1.4 | 38.7*
CC1(C)Cc2c(C#N)c(N)sc(=S)c2CS1 | 30.7* | 13.0 | 9.1 | 1.6 | 11.8 | 41.3*
Nc1c(Cl)c(Cl)nc(C(=O)OCC(=O)N2CCCC2=O)c1Cl | -2.4 | 4.0 | 2.8 | -1.3 | 13.2 | ·
COc1ccc(CNC(=O)CN2C(=O)CSc3ccc(S(=O)(=O)N4CCOCC4)cc32)c(OC)c1 | -0.2 | 0.5 | -4.7 | -1.0 | -6.7 | ·
O=c1c2ccccc2sn1-c1ccc(Cl)cc1 | 89.7* | · | -3.3 | · | -7.8 | 86.0*
O=C(c1nnsc1S(=O)c1ccc(Cl)cc1)N1CCOCC1 (centres undefined) | 54.4* | · | 5.0 | · | 0.0 | 65.7*
CCOC(=O)c1c(-c2ccc(C)o2)csc1NC(=O)CSc1nnc(C)s1 | 63.1* | 5.7 | -5.0 | -8.6 | 10.2 | 15.2
O=c1nc2s/c(=C\c3ccc(-c4ccccc4[N+](=O)[O-])o3)c(=O)n2nc1-c1ccccc1 | 59.2* | · | -3.2 | · | 3.4 | 6.8
Nc1nc(-c2ccco2)cs1 | 8.4 | 5.9 | -7.7 | 2.1 | 8.7 | ·
O=C(c1ccccc1Cl)N1CCC(Oc2cccnc2)CC1 | 0.6 | · | · | · | -1.4 | ·
CCOC(=O)c1ccc(NC(=O)CC2Sc3ncnn3C2=O)cc1 (centres undefined) | 54.7* | 0.3 | -7.3 | -0.6 | 1.3 | 69.4*
CCc1c(C#N)c(=O)[nH]c(=O)n1-c1ccccc1 | -0.1 | -1.5 | -12.8 | 0.6 | 7.7 | ·
OC[C@@H]1CN(CCN2CCOCC2)C[C@H](n2cnc3c(NCc4ccc(F)cc4)ncnc32)O1 | -0.5 | · | 0.7 | · | 3.0 | ·
CCCCn1c(CNC(=O)CCC)nc2ccccc21 | -10.4 | 0.0 | -3.3 | 0.9 | -9.0 | ·
O=C(OC1CCOC1=O)c1ccc2ncsc2c1 (centres undefined) | 39.4* | 0.9 | -0.9 | 2.1 | -8.2 | 2.0
